Experimental data from ChEMBL document CHEMBL1124408, “3-aminopyridazine derivatives with atypical antidepressant, serotonergic, and dopaminergic activities” (J Med Chem, 1989).

Columns and labels:
Type in all cases: functional
Mus musculus [1] = test: Serotonergic activity was determined by measuring the potentiation of 5-hydroxytryptophan in mice upon ip administration
In short: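 Drug was injected ip in distilled water/gum tragacanth to female CD1 mice (18-22 g) at multiple doses (7-20 mice/dose), 30 min before a threshold dose of L-5-HTP (200 mg/kg ip). Mice were held singly in small cages, and tremor was scored all-or-none over the 20 min after L-5-HTP.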

Mus musculus [2] = test: Ability to modify turning behavior of mice after intraperitoneal administration; details: ip, read-out: MED
In short: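 Female CD1 mice (25-30 g) were lesioned by stereotaxic injection of 6-OHDA (10 μg in 1 μL saline with 1 mg/mL ascorbic acid) into the right striatum under pentobarbitone (60 mg/kg ip). Seven days later, drug in distilled water/gum tragacanth was given ip at multiple doses (7-20 mice/dose). Ipsilateral turns were counted for 2 min starting 30 min post-dose.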

Mus musculus [3] = test: Compound was tested for antidepressant activity against reserpine induced ptosis in mice after intraperitoneal administration.; value ranges from 2.2-2.4; details: ip
In short: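 Female CD1 mice (18-22 g) received the drug in distilled water/gum tragacanth ip at multiple doses (7-20 mice/dose), given together with reserpine (2 mg/kg iv). One hour later, palpebral ptosis (half or more of the lid closed) was scored all-or-none. Screening dose was at most 50% of the seizure threshold dose.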

CN(C)CCCN1c2ccccc2CCc2ccccc21 [IMIPRAMINE]
ED50 (Mus musculus [1]): > 30 mg/kg | minimal effective dose (Mus musculus [2]): > 20 mg/kg | ED50 (Mus musculus [3]): 2.3 mg/kg
